Measured values from ChEMBL document CHEMBL4004831, “Naphthalene diimide-polyamine hybrids as antiproliferative agents: Focus on the architecture of the polyamine chains” (Eur J Med Chem, 2017).

How the values were obtained:
[1] = organism: Homo sapiens; assay: Stabilization of 5'Dabcyl/3'FAM labeled human telomeric sequence G-quadruplex DNA assessed as increase in melting temperature at 2.5 uM pretreated for 5 mins at 30 degreeC followed by 5 mins incubation at 95 degreeC by fluorescence assay
In short: (§1)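 FRET melting in LiP buffer (10 mM LiOH, 50 mM KCl, pH 7.0 with H3PO4), ex 488 nm, em 520 nm. Samples were held 5 min at 30 °C, heated at 1 °C/min to 95 °C, held 5 min, then re-annealed. Tm came from first derivatives; ΔTm = shift with ligand at 2.5; at least three runs.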

[2] = Stabilization of 5'Dabcyl/3'FAM labeled duplex DNA (unknown origin) assessed as increase in melting temperature at 2.5 uM pretreated for 5 mins at 30 degreeC followed by 5 mins incubation at 95 degreeC by fluorescence assay; in short: as §1
[3] = tested on: CCRF-CEM; assay: Growth inhibition of human CCRF-CEM cells incubated for 48 hrs by sulforhodamine B assay; assay type: functional
[4] = tested on: K562; assay: Growth inhibition of human K562 cells incubated for 48 hrs by sulforhodamine B assay; assay type: functional; conditions: K562, 48 h
[5] = tested on: RPMI-8226; assay: Growth inhibition of human RPMI8226 cells incubated for 48 hrs by sulforhodamine B assay; assay type: functional; conditions: RPMI-8226, 48 h
[6] = tested on: SR; assay: Growth inhibition of human SR cells incubated for 48 hrs by sulforhodamine B assay; assay type: functional
[7] = tested on: A549; assay: Growth inhibition of human A549/ATCC cells incubated for 48 hrs by sulforhodamine B assay; assay type: functional; conditions: A549, 48 h
[8] = tested on: EKVX; assay: Growth inhibition of human EKVX cells incubated for 48 hrs by sulforhodamine B assay; assay type: functional
[9] = tested on: HOP-62; assay: Growth inhibition of human HOP62 cells incubated for 48 hrs by sulforhodamine B assay; assay type: functional; conditions: HOP-62, 48 h
[10] = tested on: NCI-H23; assay: Growth inhibition of human NCI-H23 cells incubated for 48 hrs by sulforhodamine B assay; assay type: functional; conditions: NCI-H23, 48 h
[11] = tested on: NCI-H322M; assay: Growth inhibition of human NCI-H322M cells incubated for 48 hrs by sulforhodamine B assay; assay type: functional
[12] = tested on: NCI-H460; assay: Growth inhibition of human NCI-H460 cells incubated for 48 hrs by sulforhodamine B assay; assay type: functional; conditions: NCI-H460, 48 h
[13] = tested on: NCI-H522; assay: Growth inhibition of human NCI-H522 cells incubated for 48 hrs by sulforhodamine B assay; assay type: functional; conditions: NCI-H522, 48 h
[14] = tested on: COLO 205; assay: Growth inhibition of human COLO205 cells incubated for 48 hrs by sulforhodamine B assay; assay type: functional; conditions: COLO 205, 48 h
[15] = tested on: HCC 2998; assay: Growth inhibition of human HCC2998 cells incubated for 48 hrs by sulforhodamine B assay; assay type: functional; conditions: HCC 2998, 48 h
[16] = tested on: HCT-116; assay: Growth inhibition of human HCT116 cells incubated for 48 hrs by sulforhodamine B assay; assay type: functional; conditions: HCT-116, 48 h
[17] = tested on: HCT-15; assay: Growth inhibition of human HCT15 cells incubated for 48 hrs by sulforhodamine B assay; assay type: functional; conditions: HCT-15, 48 h
[18] = tested on: KM12; assay: Growth inhibition of human KM12 cells incubated for 48 hrs by sulforhodamine B assay; assay type: functional; conditions: KM12, 48 h
[19] = tested on: SW-620; assay: Growth inhibition of human SW620 cells incubated for 48 hrs by sulforhodamine B assay; assay type: functional; conditions: SW-620, 48 h
[20] = tested on: SF-268; assay: Growth inhibition of human SF268 cells incubated for 48 hrs by sulforhodamine B assay; assay type: functional; conditions: SF-268, 48 h
[21] = tested on: SF-295; assay: Growth inhibition of human SF295 cells incubated for 48 hrs by sulforhodamine B assay; assay type: functional; conditions: SF-295, 48 h
[22] = tested on: SF-539; assay: Growth inhibition of human SF539 cells incubated for 48 hrs by sulforhodamine B assay; assay type: functional; conditions: SF-539, 48 h
[23] = tested on: SNB-19; assay: Growth inhibition of human SNB19 cells incubated for 48 hrs by sulforhodamine B assay; assay type: functional; conditions: SNB-19, 48 h
[24] = tested on: SNB-75; assay: Growth inhibition of human SNB75 cells incubated for 48 hrs by sulforhodamine B assay; assay type: functional; conditions: SNB-75, 48 h
[25] = tested on: LOX IMVI; assay: Growth inhibition of human LOXIMVI cells incubated for 48 hrs by sulforhodamine B assay; assay type: functional
[26] = tested on: M14; assay: Growth inhibition of human M14 cells incubated for 48 hrs by sulforhodamine B assay; assay type: functional; conditions: M14, 48 h
[27] = tested on: MDA-MB-435; assay: Growth inhibition of human MDA-MB-435 cells incubated for 48 hrs by sulforhodamine B assay; assay type: functional; conditions: MDA-MB-435, 48 h
[28] = tested on: SK-MEL-2; assay: Growth inhibition of human SK-MEL-2 cells incubated for 48 hrs by sulforhodamine B assay; assay type: functional; conditions: SK-MEL-2, 48 h
[29] = tested on: OVCAR-3; assay: Growth inhibition of human OVCAR3 cells incubated for 48 hrs by sulforhodamine B assay; assay type: functional; conditions: OVCAR-3, 48 h
[30] = tested on: OVCAR-5; assay: Growth inhibition of human OVCAR5 cells incubated for 48 hrs by sulforhodamine B assay; assay type: functional; conditions: OVCAR-5, 48 h
[31] = tested on: NCI/ADR-RES; assay: Growth inhibition of human NCI-ADR-RES cells incubated for 48 hrs by sulforhodamine B assay; assay type: functional
[32] = tested on: SK-OV-3; assay: Growth inhibition of human SKOV3 cells incubated for 48 hrs by sulforhodamine B assay; assay type: functional; conditions: SK-OV-3, 48 h
[33] = tested on: 786-0; assay: Growth inhibition of human 786-0 cells incubated for 48 hrs by sulforhodamine B assay; assay type: functional; conditions: 786-0, 48 h
[34] = tested on: A498; assay: Growth inhibition of human A498 cells incubated for 48 hrs by sulforhodamine B assay; assay type: functional; conditions: A498, 48 h
[35] = tested on: ACHN; assay: Growth inhibition of human ACHN cells incubated for 48 hrs by sulforhodamine B assay; assay type: functional
[36] = tested on: CAKI-1; assay: Growth inhibition of human Caki1 cells incubated for 48 hrs by sulforhodamine B assay; assay type: functional; conditions: CAKI-1, 48 h
[37] = tested on: RXF 393; assay: Growth inhibition of human RXF393 cells incubated for 48 hrs by sulforhodamine B assay; assay type: functional; conditions: RXF 393, 48 h
[38] = tested on: SN12C; assay: Growth inhibition of human SN12C cells incubated for 48 hrs by sulforhodamine B assay; assay type: functional
[39] = tested on: TK-10; assay: Growth inhibition of human TK10 cells incubated for 48 hrs by sulforhodamine B assay; assay type: functional; conditions: TK-10, 48 h
[40] = tested on: UO-31; assay: Growth inhibition of human UO31 cells incubated for 48 hrs by sulforhodamine B assay; assay type: functional; conditions: UO-31, 48 h
[41] = tested on: DU-145; assay: Growth inhibition of human DU145 cells incubated for 48 hrs by sulforhodamine B assay; assay type: functional; conditions: DU-145, 48 h
[42] = tested on: MDA-MB-231; assay: Growth inhibition of human MDA-MB-231 cells incubated for 48 hrs by sulforhodamine B assay; assay type: functional; conditions: MDA-MB-231, 48 h
[43] = tested on: BT-549; assay: Growth inhibition of human BT549 cells incubated for 48 hrs by sulforhodamine B assay; assay type: functional; conditions: BT-549, 48 h
[44] = tested on: T47D; assay: Growth inhibition of human T47D cells incubated for 48 hrs by sulforhodamine B assay; assay type: functional
[45] = tested on: MDA-MB-468; assay: Growth inhibition of human MDA-MB-468 cells incubated for 48 hrs by sulforhodamine B assay; assay type: functional; conditions: MDA-MB-468, 48 h

Work on `COc1ccccc1CNCCCN1C(=O)c2ccc3c4c(ccc(c24)C1=O)C(=O)N(CCCNCCCCNCCCN)C3=O` yielded a ΔTm [1] of 21.4 °C, a ΔTm [2] of 6.7 °C and a GI50 [3] of 425 nM. For the same molecule, the GI50 [4] was 301 nM, the GI50 [5] was 626 nM and the GI50 [6] was 325 nM. It also gave a GI50 [7] of 581 nM, a GI50 [8] of 1400 nM and a GI50 [9] of 664 nM. It also gave a GI50 [10] of 356 nM, a GI50 [11] of 1210 nM and a GI50 [12] of 311 nM. It also gave a GI50 [13] of 180 nM, a GI50 [14] of 168 nM and a GI50 [15] of 296 nM. The GI50 [16] was 315 nM, the GI50 [17] was 1740 nM and the GI50 [18] was 340 nM. For the same molecule, the GI50 [19] was 262 nM, the GI50 [20] was 338 nM and the GI50 [21] was 1080 nM. For the same molecule, the GI50 [22] was 426 nM, the GI50 [23] was 579 nM and the GI50 [24] was 752 nM. For the same molecule, the GI50 [25] was 300 nM, the GI50 [26] was 645 nM and the GI50 [27] was 213 nM. For the same molecule, the GI50 [28] was 229 nM, the GI50 [29] was 262 nM and the GI50 [30] was 2030 nM. The GI50 [31] was 2040 nM, the GI50 [32] was 2110 nM and the GI50 [33] was 1170 nM. For the same molecule, the GI50 [34] was 1340 nM, the GI50 [35] was 747 nM and the GI50 [36] was 2610 nM. It also gave a GI50 [37] of 324 nM, a GI50 [38] of 319 nM and a GI50 [39] of 422 nM. The GI50 [40] was 2680 nM, the GI50 [41] was 693 nM and the GI50 [42] was 435 nM. For the same molecule, the GI50 [43] was 1710 nM, the GI50 [44] was 214 nM and the GI50 [45] was 133 nM.
`COc1ccccc1CNCCCN1C(=O)c2ccc3c4c(ccc(c24)C1=O)C(=O)N(CCCOCCCCOCCCN)C3=O` gave a ΔTm [1] of 12.9 °C, a ΔTm [2] of 1.5 °C and a GI50 [3] of 550 nM. For the same molecule, the GI50 [4] was 494 nM, the GI50 [5] was 1720 nM and the GI50 [6] was 346 nM. For the same molecule, the GI50 [7] was 1220 nM, the GI50 [8] was 1180 nM and the GI50 [9] was 2660 nM. For the same molecule, the GI50 [10] was 605 nM, the GI50 [11] was 1900 nM and the GI50 [12] was 657 nM. The GI50 [13] was 919 nM, the GI50 [14] was 233 nM and the GI50 [15] was 635 nM. The GI50 [16] was 344 nM, the GI50 [17] was 550 nM and the GI50 [18] was 1270 nM. For the same molecule, the GI50 [19] was 357 nM, the GI50 [20] was 1430 nM and the GI50 [21] was 1420 nM. For the same molecule, the GI50 [22] was 1680 nM, the GI50 [23] was 1530 nM and the GI50 [24] was 1790 nM. The GI50 [25] was 760 nM, the GI50 [26] was 1090 nM and the GI50 [27] was 200 nM. For the same molecule, the GI50 [28] was 1830 nM, the GI50 [29] was 593 nM and the GI50 [30] was 1890 nM. For the same molecule, the GI50 [31] was 1470 nM, the GI50 [32] was 2360 nM and the GI50 [33] was 1530 nM. It also gave a GI50 [34] of 1320 nM, a GI50 [35] of 1110 nM and a GI50 [36] of 1830 nM. It also gave a GI50 [37] of 771 nM, a GI50 [38] of 918 nM and a GI50 [39] of 1970 nM. For the same molecule, the GI50 [40] was 1550 nM, the GI50 [41] was 1780 nM and the GI50 [42] was 1220 nM. For the same molecule, the GI50 [43] was 1950 nM, the GI50 [44] was 976 nM and the GI50 [45] was 289 nM.
